One may read the IC50 as the concentration needed to halve the response being measured. Lower therefore signals higher potency. As a reminder, the ED50 is the dose that gives a 50% effect, or the effect in half of the subjects. Low values mean an effect at a small dose, high ones a need for a large dose.

The subject of assay [1] is HeLa. The assay is described as follows: In vitro anticellular activity against HeLa S3 cells. The class given is functional, cell-based. The settings on record: Homo sapiens. The gist of the method:
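HeLa S3 cells seeded in 96-well plates on day 0, then exposed to compound for 1 h on day 1. Anticellular activity determined by a previously described method.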

In assay [2] the test system is CCRF S-180. Briefly: Treated versus control value of tumor volume was measured in ddY mice. The class given is functional, Mus musculus. The gist of the method:
(§1)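 Sarcoma 180 cells implanted subcutaneously in the axillary region of ddY mice on day 0. Compounds given intravenously on day 1. Tumor volume determined by a previously described method and expressed as treated/control. ED50 is the dose giving 50% inhibition of tumor growth, taken from the dose–response curve. Optimal dose also recorded.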

Assay [3] concerns CCRF S-180. Briefly: Effective dose that gave 50 percent inhibition of sarcoma 180 tumor growth in ddY mice. The class given is functional. The note with it: Mus musculus. The gist of the method: as §1
The test system of assay [4] is CCRF S-180. Briefly: Optimal dose against sarcoma 180 tumor in ddY mice. The class given is functional, Mus musculus. The gist of the method: as §1

SMILES strings stand for the structures. Some results are limits rather than exact numbers.

Compound `COC1=C(CC(C)C)C(=O)C2=C(C1=O)[C@@H](COC(N)=O)[C@@]1(OC)[C@H]3N[C@H]3CN21` yielded a 50% inhibitory concentration (IC50) in assay [1] of 0.2 µM.

In turn, `CCCCCC1=C(N)C(=O)C2=C(C1=O)N1C[C@@H]3N[C@@H]3[C@]1(OC)[C@@H]2COC(N)=O` yielded a half-maximal inhibitory concentration (IC50) in assay [1] greater than 10 µM.

Take `CO[C@@]12[C@H](COC(N)=O)C3=C(C(=O)C(CC[N+](=O)[O-])=C(N)C3=O)N1C[C@@H]1N[C@@H]12`: the T/C in assay [2] was found to be 0.44. The 50% effect level in assay [3] (ED50) was put at a dose of 8 mg/kg. The same compound returned an IC50 in assay [1] of 1.5 µM. For the same compound, in assay [4], the OD came out at 15 mg/kg.

The compound `CCCCCC1=C(OC)C(=O)C2=C(C1=O)N1C[C@H]3[C@H](N3C)[C@]1(O)[C@H]2COC(N)=O` (stereo partly specified) had a T/C in assay [2] of 0.79. Further, in assay [1], the half-maximal inhibitory concentration (IC50) was 3.1 µM. The compound further returned an OD in assay [4] of 20 mg/kg.

`CCC1=C(N)C(=O)C2=C(C1=O)N1C[C@H]3[C@H](N3C)[C@]1(OC)[C@@H]2COC(N)=O` (stereo partly specified) registered a T/C in assay [2] of 1.02. In assay [4], this compound displayed an OD of 46 mg/kg.

In the case of `CO[C@@]12[C@H](COC(N)=O)C3=C(C(=O)C(CC(C)C)=C(N)C3=O)N1C[C@@H]1N[C@@H]12`, the T/C in assay [2] came to 0.78. In assay [1], this compound returned a half-inhibitory concentration (IC50) greater than 10 µM. In assay [4], this compound registered an OD of 46 mg/kg.

In assay [1], `CCCCCCCCCCCC1=C(N)C(=O)C2=C(C1=O)N1C[C@@H]3N[C@@H]3[C@]1(OC)[C@@H]2COC(N)=O` gave an IC50 greater than 10 µM.

`CCC1=C(OC)C(=O)C2=C(C1=O)N1C[C@H]3[C@H](N3C)[C@]1(O)[C@H]2COC(N)=O` (stereo partly specified) came in with a T/C in assay [2] of 0.39. In assay [3], this compound came in with an ED50 of 14 mg/kg. Also, the IC50 in assay [1] is 0.3 µM. The OD in assay [4] came out at 30 mg/kg.

Consider `C=CCC1=C(N)C(=O)C2=C(C1=O)N1C[C@@H]3N[C@@H]3[C@]1(OC)[C@@H]2COC(N)=O`, for which, in assay [1], half-maximal inhibition (IC50) required 10 µM.

As for `COC1=C(Cc2ccccc2)C(=O)C2=C(C1=O)[C@@H](COC(N)=O)[C@@]1(OC)[C@H]3N[C@H]3CN21`, the T/C in assay [2] was 0.43. In assay [3], this compound registered an ED50 of 23 mg/kg. In assay [1], the IC50 came out at 0.063 µM. The OD in assay [4] stood at 30 mg/kg.

`CCCCCCCCCCCCCCCCCCCC1=C(N)C(=O)C2=C(C1=O)N1C[C@@H]3N[C@@H]3[C@]1(OC)[C@@H]2COC(N)=O` showed an IC50 in assay [1] of 9 µM.

Take `CO[C@@]12[C@H](COC(N)=O)C3=C(C(=O)C(Cc4ccccc4)=C(N)C3=O)N1C[C@@H]1N[C@@H]12`: the half-maximal inhibitory concentration (IC50) in assay [1] was greater than 10 µM.

`CCC1=C(N)C(=O)C2=C(C1=O)N1C[C@H]3[C@H](N3C)[C@]1(O)[C@H]2COC(N)=O` (stereo partly specified) had a T/C in assay [2] of 0.8. This compound also came in with a half-maximal inhibitory concentration (IC50) in assay [1] greater than 10 µM. This compound yielded an OD in assay [4] of 20 mg/kg.

In the case of `CCC1=C(N)C(=O)C2=C(C1=O)N1C[C@@H]3N[C@@H]3[C@]1(OC)[C@@H]2COC(N)=O.ClC(Cl)Cl`, the T/C in assay [2] is 0.42. The same compound displayed a 50% effective dose (ED50) in assay [3] of 38 mg/kg. In assay [1], this compound yielded an IC50 greater than 10 µM. In assay [4], this compound gave an OD of 46 mg/kg.

Consider `COC1=C(Cc2ccccc2)C(=O)C2=C(C1=O)[C@H](COC(N)=O)[C@@]1(O)[C@@H]3[C@H](CN21)N3C` (stereo partly specified) [6-BENZYL-6-DEMETHYLMITOMYCIN B], for which the T/C in assay [2] worked out at 0.41. The compound also came in with a median effective dose (ED50) in assay [3] of 37 mg/kg. The IC50 in assay [1] came out at 0.52 µM. This compound yielded an OD in assay [4] of 46 mg/kg.

`COC1=C(CC(C)C)C(=O)C2=C(C1=O)[C@H](COC(N)=O)[C@@]1(O)[C@@H]3[C@H](CN21)N3C` (stereo partly specified) [6-DEMETHYL-6-(2-METHYLPROPYL)MITOMYCIN B]: the T/C in assay [2] turned out to be 0.71. Also, in assay [1], the midpoint of inhibition, the IC50, lay at 6.1 µM. Besides, the OD in assay [4] turned out to be 20 mg/kg.

For `CCC1=C(OC)C(=O)C2=C(C1=O)N1C[C@@H]3N[C@@H]3[C@]1(OC)[C@@H]2COC(N)=O` [6-DEMETHYL-6-ETHYLMITOMYCIN A], the T/C in assay [2] stood at 0.1. The compound further gave a 50% effective dose (ED50) in assay [3] of 2.8 mg/kg. Moreover, in assay [1], the concentration for half-maximal inhibition (IC50) stood at 0.017 µM. In assay [4], the OD was found to be 7.4 mg/kg.

Consider `CCCCCCCCCCCCCCCCCCCC1=C(OC)C(=O)C2=C(C1=O)N1C[C@@H]3N[C@@H]3[C@]1(OC)[C@@H]2COC(N)=O` [6-DEMETHYL-6-N-NONADECYLMITOMYCIN A], for which the T/C in assay [2] was determined as 0.69. The same compound had a 50% inhibitory concentration (IC50) in assay [1] of 7.3 µM. For the same compound, the OD in assay [4] was 46 mg/kg.

`CCCCCC1=C(OC)C(=O)C2=C(C1=O)N1C[C@@H]3N[C@@H]3[C@]1(OC)[C@@H]2COC(N)=O` [6-DEMETHYL-6-N-PENTYLMITOMYCIN A] displayed a T/C in assay [2] of 0.37. It took a dose of 19 mg/kg to reach the 50% effect level in assay [3] (ED50). The compound also yielded an IC50 in assay [1] of 0.087 µM. Further, in assay [4], the OD amounted to 30 mg/kg.

In turn, `CCCCCCCCCCCC1=C(OC)C(=O)C2=C(C1=O)N1C[C@@H]3N[C@@H]3[C@]1(OC)[C@@H]2COC(N)=O` [6-DEMETHYL-6-N-UNDECYLMITOMYCIN A] displayed a T/C in assay [2] of 0.8. For the same compound, the concentration for half-maximal inhibition (IC50) in assay [1] was found to be 0.64 µM. The compound also yielded an OD in assay [4] of 20 mg/kg.

In turn, `COC1=C(C)C(=O)C2=C(C1=O)[C@@H](COC(N)=O)[C@@]1(OC)[C@H]3N[C@H]3CN21` [MITOMYCIN A] came in with a T/C in assay [2] of 0.2. It took a dose of 1.3 mg/kg to reach the 50% effect level in assay [3] (ED50). In addition, the OD in assay [4] came out at 1.8 mg/kg.

In assay [2], `CO[C@@]12[C@H](COC(N)=O)C3=C(C(=O)C(C)=C(N)C3=O)N1C[C@@H]1N[C@@H]12` [MITOMYCIN] had a T/C of 0.26. In addition, the ED50 in assay [3] was determined as 1.7 mg/kg. Also, the IC50 in assay [1] was determined as 0.59 µM. Besides, the OD in assay [4] was 6 mg/kg.

The values are drawn from ChEMBL document CHEMBL1127845, “Synthesis and antitumor activity of novel 6-alkyl-6-demethylmitomycins” (J Med Chem, 1994).
